Assays:
[1] = Drug recovery in dialysate of patient (6 patients) with renal insufficiency assessed as hydroxy flutamide at 250 mg, po administered as single dose 4 hrs prior to hemodialysis treatment measured during dialysis treatment by gas chromatography; format: ADME, organism-based; conditions: human, in vivo
How it was run: (§1)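 Group V haemodialysis males (CLcr <5 ml min−1 1.73 m−2). Single oral 250 mg flutamide (two 125 mg capsules) right after HD; after 14-day washout, same dose 4 h before HD lasting 2–4 h. Venous samples to 48 h, arterial/venous during HD, dialysate in hourly blocks. GC with 63Ni electron-capture detection. CL(HD) = dialysate Ae(HD)/arterial AUC(HD); renal CL = Ae(0,48)/AUC(0,48 h).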

[2] = AUC (0 to 96 hrs) in patient (7 patients) with renal insufficiency at 250 mg, po administered as single dose by gas chromatography; format: ADME, organism-based; parameters: dose 250 mg, time < 96 hr, route oral; conditions: human, in vivo
[3] = Renal clearance in patient (4 patients) with renal insufficiency at 250 mg, po administered as single dose by gas chromatography; format: ADME, organism-based, Kidney; conditions: human, in vivo
How it was run: (§2)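 Males grouped by 24 h CLcr normalised to body surface area (>80, 50–80, 30–49, 5–29 ml min−1 1.73 m−2), fasted 10 h pre-dose and 4 h post-dose, given a single oral 250 mg flutamide dose. Plasma sampled 0–96 h; urine collected in blocks to 96 h. Flutamide and hydroxyflutamide measured by GC with electron-capture detection. Renal CL = Ae(0,96 h)/AUC(0,96 h); t1/2 = 0.693/λz.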

Homo sapiens [4] = assay: Tmax in patient (3 patients) with renal insufficiency assessed as hydroxy flutamide at 250 mg, po administered as single dose by gas chromatography; format: ADME, organism-based; conditions: in vivo; how it was run: as §2
[5] = AUClast in patient (7 patients) with renal insufficiency at 250 mg, po administered as single dose by gas chromatography; format: ADME, organism-based; parameters: dose 250 mg, time 0 - last, route oral; conditions: human, in vivo
Homo sapiens [6] = assay: AUC (0 to 24 hrs) in patient (6 patients) with renal insufficiency assessed as hydroxy flutamide at 250 mg, po administered as single dose 4 hrs prior to hemodialysis treatment measured at starting time of dialysis and post dialysis treatment by gas chromatography; format: ADME, organism-based; parameters: time < 24 hr, dose 250 mg, route oral; conditions: in vivo
Homo sapiens [7] = assay: Tmax in patient (6 patients) with renal insufficiency assessed as hydroxy flutamide at 250 mg, po administered as single dose 4 hrs prior to hemodialysis treatment measured at starting time of dialysis and post dialysis treatment by gas chromatography; format: ADME, organism-based; conditions: in vivo; how it was run: as §1
Homo sapiens [8] = assay: AUClast in patient (3 patients) with renal insufficiency at 250 mg, po assessed as hydroxy flutamide administered as single dose by gas chromatography; format: ADME, organism-based; parameters: dose 250 mg, time 0 - last, route oral; conditions: in vivo
Homo sapiens [9] = assay: Final time point in terminal phase in patient (7 patients) with renal insufficiency assessed as hydroxy flutamide at 250 mg, po administered as single dose by gas chromatography; format: ADME, organism-based; conditions: in vivo; how it was run: as §2
[10] = AUClast in patient (6 patients) with renal insufficiency at 250 mg, po administered as single dose 4 hrs prior to hemodialysis treatment measured at starting time of dialysis and post dialysis treatment by gas chromatography; format: ADME, organism-based; parameters: dose 250 mg, route oral, time 0 - last; conditions: human, in vivo
[11] = AUC (0 to 96 hrs) in patient (6 patients) with renal insufficiency at 250 mg, po administered as single dose by gas chromatography; format: ADME, organism-based; parameters: dose 250 mg, time < 96 hr, route oral; conditions: human, in vivo
Homo sapiens [12] = assay: Cmax in patient (6 patients) with renal insufficiency assessed as hydroxy flutamide at 250 mg, po administered as single dose by gas chromatography; format: ADME, organism-based; parameters: dose 250 mg, route oral; conditions: in vivo
Homo sapiens [13] = assay: AUC (0 to 96 hrs) in patient (6 patients) with renal insufficiency assessed as hydroxy flutamide at 250 mg, po administered as single dose 4 hrs prior to hemodialysis treatment measured at starting time of dialysis and post dialysis treatment by gas chromatography; format: ADME, organism-based; parameters: time < 96 hr, dose 250 mg, route oral; conditions: in vivo
[14] = Tmax in patient (7 patients) with renal insufficiency at 250 mg, po administered as single dose by gas chromatography; format: ADME, organism-based; conditions: human, in vivo; how it was run: as §2
Homo sapiens [15] = assay: Terminal half life in patient (6 patients) with renal insufficiency assessed as hydroxy flutamide at 250 mg, po administered as single dose 4 hrs prior to hemodialysis treatment measured at starting time of dialysis and post dialysis treatment by gas chromatography; format: ADME, organism-based; conditions: in vivo; how it was run: as §1
[16] = AUC (0 to 24 hrs) in patient (6 patients) with renal insufficiency at 250 mg, po administered as single dose by gas chromatography; format: ADME, organism-based; parameters: dose 250 mg, time < 24 hr, route oral; conditions: human, in vivo
Homo sapiens [17] = assay: Final time point in terminal phase in patient (4 patients) with renal insufficiency at 250 mg, po administered as single dose by gas chromatography; format: ADME, organism-based; conditions: in vivo; how it was run: as §2
[18] = Tmax in patient (6 patients) with renal insufficiency at 250 mg, po administered as single dose by gas chromatography; format: ADME, organism-based; conditions: human, in vivo; how it was run: as §2
[19] = Tmax in patient (6 patients) with renal insufficiency at 250 mg, po administered as single dose 4 hrs prior to hemodialysis treatment measured at starting time of dialysis and post dialysis treatment by gas chromatography; format: ADME, organism-based; conditions: human, in vivo; how it was run: as §1
[20] = Renal clearance in patient (3 patients) with renal insufficiency at 250 mg, po administered as single dose by gas chromatography; format: ADME, organism-based, Kidney; conditions: human, in vivo; how it was run: as §2
[21] = AUClast in patient (6 patients) with renal insufficiency at 250 mg, po administered as single dose by gas chromatography; format: ADME, organism-based; parameters: dose 250 mg, time 0 - last, route oral; conditions: human, in vivo
[22] = AUC (0 to 24 hrs) in patient (6 patients) with renal insufficiency at 250 mg, po administered as single dose 4 hrs prior to hemodialysis treatment measured at starting time of dialysis and post dialysis treatment by gas chromatography; format: ADME, organism-based; parameters: time < 24 hr, dose 250 mg, route oral; conditions: human, in vivo
Homo sapiens [23] = assay: Toxicity in patient with renal insufficiency assessed as fatigue at 250 mg, po administered as single dose; format: organism-based; conditions: in vivo
How it was run: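 26 male subjects in groups by 24 h creatinine clearance (normalized to body surface area): >80, 50–80, 30–49, 5–29, <5 ml min−1 1.73 m−2 on haemodialysis. Given as two 125 mg capsules after a 10 h fast, continued 4 h post-dose. Prescription drugs withheld for the same period. Subjects confined 12 h pre-dose to 48 h post-dose, with adverse events compared across renal-function groups.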

[24] = Elimination rate constant in patient with renal insufficiency at 250 mg, po administered first dose followed by 14 days wash out period and administered second dose 4 hrs prior to hemodialysis measured during hemodialysis treatment by gas chromatography; format: ADME, organism-based; conditions: human, in vivo; how it was run: as §1
[25] = Drug excretion in urine of patient (4 patients) with renal insufficiency assessed as hydroxy flutamide at 250 mg, po administered as single dose by gas chromatography; format: ADME, organism-based; conditions: human, in vivo; how it was run: as §2
Homo sapiens [26] = assay: Terminal half life in patient (7 patients) with renal insufficiency assessed as hydroxy flutamide at 250 mg, po administered as single dose by gas chromatography; format: ADME, organism-based; conditions: in vivo; how it was run: as §2
Homo sapiens [27] = assay: Clearance in patient with renal insufficiency at 250 mg, po administered first dose followed by 14 days wash out period and administered second dose 4 hrs prior to hemodialysis measured during hemodialysis treatment by gas chromatography; format: ADME, organism-based; conditions: in vivo; how it was run: as §1
Homo sapiens [28] = assay: Cmax in patient (3 patients) with renal insufficiency assessed as hydroxy flutamide at 250 mg, po administered as single dose by gas chromatography; format: ADME, organism-based; parameters: dose 250 mg, route oral; conditions: in vivo
[29] = AUC (0 to 96 hrs) in patient (4 patients) with renal insufficiency at 250 mg, po administered as single dose by gas chromatography; format: ADME, organism-based; parameters: time < 96 hr, dose 250 mg, route oral; conditions: human, in vivo
[30] = AUC (0 to 96 hrs) in patient (3 patients) with renal insufficiency at 250 mg, po administered as single dose by gas chromatography; format: ADME, organism-based; parameters: time < 96 hr, dose 250 mg, route oral; conditions: human, in vivo
Homo sapiens [31] = assay: Clearance in patient (6 patients) with renal insufficiency assessed as hydroxy flutamide at 250 mg, po administered as single dose 4 hrs prior to hemodialysis treatment measured during dialysis treatment by gas chromatography; format: ADME, organism-based; conditions: in vivo; how it was run: as §1

With `CC(C)C(=O)Nc1ccc([N+](=O)[O-])c(C(F)(F)F)c1` [FLUTAMIDE] the Drug recovery [1] was 1.2 mg, the AUC(0-t) at 96 h [2] was 59.8 ng·h/mL and the CL renal [3] was 4 mL/min. It also gave a Tmax (Homo sapiens [4]) of 3 h, an AUC(0-t) [5] of 32.5 ng·h/mL and an AUC (Homo sapiens [6]) of 5434 ng·h/mL. The Tmax (Homo sapiens [7]) was 1 h, the AUClast (Homo sapiens [8]) was 6843 ng·h/mL and the Time (Homo sapiens [9]) was 38.6 h. It also gave an AUC(0-t) at 4 h [10] of 179 ng·h/mL, an AUC(0-t) at 96 h [11] of 96.4 ng·h/mL and a Cmax (Homo sapiens [12]) of 1070 ng/mL. For the same compound, the AUC (Homo sapiens [13]) was 5963 ng·h/mL, the Tmax [14] was 1.7 h and the “beta t1/2” value (Homo sapiens [15]) was 8 h. It also gave an AUC(0-t) at 24 h [16] of 96.4 ng·h/mL, a Time (Homo sapiens [17]) of 5 h and a Tmax [18] of 1.4 h. It also gave a Tmax [19] of 1 h, a CL renal [20] of 2 mL/min and an AUC(0-t) [21] of 75.8 ng·h/mL. For the same compound, the AUC(0-t) at 24 h [22] was 217 ng·h/mL, the Activity (Homo sapiens [23]) was 12% and the k el [24] was 5.56e-05 s⁻¹. The Drug excretion [25] was 92 µg, the “beta t1/2” value (Homo sapiens [26]) was 7.1 h and the CL (Homo sapiens [27]) was 21.4 mL/min. It also gave a Cmax (Homo sapiens [28]) of 902 ng/mL, an AUC(0-t) at 96 h [29] of 107 ng·h/mL and an AUC(0-t) at 96 h [30] of 98 ng·h/mL. For the same compound, the CL (Homo sapiens [31]) was 21 mL/min.

Reference: ChEMBL document CHEMBL3784969, “Pharmacokinetics of flutamide in patients with renal insufficiency” (Br J Clin Pharmacol, 1999)
